# Published values of several laboratories.
# Each line is one published result; the experiments were not run side by side.
# Target: Activin receptor type-2A (ACVR2A, Homo sapiens, UniProt P27037)
Compound,observed,method,concentration,remaining binding [%]
FC(F)(F)Oc1cccc(-c2cnc3ccc(-c4ccncc4)nn23)c1,cell-free assay,competition with immobilised ligand,5 µM,77
O=C(NCc1ncc(C(F)(F)F)cc1Cl)c1ccc2c(c1)C1(CCS(=O)(=O)CC1)[C@@H](C1CC1)N2S(=O)(=O)c1ccc(F)cc1,cell-free assay,competition with immobilised ligand,1 µM,100
O=C(NCCCN1CCOCC1)c1ccc(Nc2nccc(-c3cc4ccccc4s3)n2)cc1,binding,competition with immobilised ligand,1 µM,58
CN(C)c1ncc(F)c(-c2cnn3ncccc23)n1,binding,,1 µM,95
CN(C)CC#Cc1ccc(OCCCc2sc(N3CCc4cccc(C(=O)Nc5nc6ccccc6s5)c4C3)nc2C(=O)O)c(F)c1,cell-free assay,competition with immobilised ligand,1 µM,94
N[C@@H]1CCN(c2nccc(-c3cnn4ncccc34)n2)C1,binding,,1 µM,100
c1cncc(-c2cccc(Nc3nccc(NC4CCCCC4)n3)c2)c1,binding,competition with immobilised ligand,10 µM,70
O=C1CCc2cc(Nc3cc(OC4CCOCC4)c([N+](=O)[O-])cc3Cl)ccc2N1,cell-free assay,competition with immobilised ligand,1 µM,81
COc1cnc(Nc2cccc(S(N)(=O)=O)c2)nc1N1CCN(c2ccccc2)C(=O)C1,binding,competition with immobilised ligand,1 µM,100
CN(C)c1nccc(-c2cnn3ncccc23)n1,binding,,1 µM,90
CC(=O)Nc1c(C(C)=O)c(=O)n(C)c2nc(-c3ccc(Cl)cc3Cl)c(-c3ccc(Cl)cc3)cc12,cell-free assay,competition with immobilised ligand,1 µM,100
Nc1ncc2c(n1)-c1c([nH]c3ccc(C#CC4CC4)cc13)CCCC2,binding,competition with immobilised ligand,1 µM,91
CCOC(=O)c1cc2cc(-c3cc(C(=O)NCc4ccc(C(=O)O)cc4)nn3C)ccc2[nH]1,cell-free assay,competition with immobilised ligand,0.1 µM,59
O=C(c1ccc(Nc2ncc(Cl)c(-c3ccc(Cl)s3)n2)cc1)N1CCC(N2CCCC2)CC1,binding,competition with immobilised ligand,1 µM,71
COc1ccnn2ncc(-c3ccnc(N(C)C)n3)c12,binding,,1 µM,100
O=C(c1ccc(Nc2ncc(Cl)c(-c3cc4ccccc4s3)n2)cc1)N1CCC(N2CCCC2)CC1,binding,competition with immobilised ligand,1 µM,64
C[C@@H]1CCN(c2nccc(-c3cnn4ncccc34)n2)C1,binding,,1 µM,100
O=C(NCC1CCOCC1)c1n[nH]cc1NC(=O)c1c(F)cccc1F,binding,competition with immobilised ligand,1 µM,85
F[C@@H]1CCN(c2nccc(-c3cnn4ncccc34)n2)C1,binding,,1 µM,100
COc1cnc(Nc2cccc(S(N)(=O)=O)c2)nc1N1CCN(c2ccccc2)CC1,binding,competition with immobilised ligand,1 µM,97
O=c1nc(-c2ccccn2)sc2ccccc12,cell-free assay,competition with immobilised ligand,1 µM,91
Cc1cnn2ncc(-c3ccnc(N(C)C)n3)c2c1,binding,,1 µM,74
